The record followed here is ChEMBL document CHEMBL1142700, “Nonpolar and short side chain groups at C-11beta of estradiol result in antiestrogens” (J Med Chem, 2005).

Assay [1] concerns the target Estrogen receptor beta (Homo sapiens) (UniProt Q92731). Put plainly: Inhibition of [3H]E2 binding to human Estrogen receptor-beta ligand binding domain (LBD) expressed in Escherichia coli lysates. In a few lines:
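Human ERβ LBD (M214-Q530) in E. coli lysates; overnight room-temperature competition with [3H]E2, charcoal separation of bound from free. RBA relative to E2 from EC50 ratio × 100, at least three duplicate experiments.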

In assay [2] the target is T1, Estrogen receptor (Homo sapiens) (UniProt P03372).
T1 sequence (whole entry): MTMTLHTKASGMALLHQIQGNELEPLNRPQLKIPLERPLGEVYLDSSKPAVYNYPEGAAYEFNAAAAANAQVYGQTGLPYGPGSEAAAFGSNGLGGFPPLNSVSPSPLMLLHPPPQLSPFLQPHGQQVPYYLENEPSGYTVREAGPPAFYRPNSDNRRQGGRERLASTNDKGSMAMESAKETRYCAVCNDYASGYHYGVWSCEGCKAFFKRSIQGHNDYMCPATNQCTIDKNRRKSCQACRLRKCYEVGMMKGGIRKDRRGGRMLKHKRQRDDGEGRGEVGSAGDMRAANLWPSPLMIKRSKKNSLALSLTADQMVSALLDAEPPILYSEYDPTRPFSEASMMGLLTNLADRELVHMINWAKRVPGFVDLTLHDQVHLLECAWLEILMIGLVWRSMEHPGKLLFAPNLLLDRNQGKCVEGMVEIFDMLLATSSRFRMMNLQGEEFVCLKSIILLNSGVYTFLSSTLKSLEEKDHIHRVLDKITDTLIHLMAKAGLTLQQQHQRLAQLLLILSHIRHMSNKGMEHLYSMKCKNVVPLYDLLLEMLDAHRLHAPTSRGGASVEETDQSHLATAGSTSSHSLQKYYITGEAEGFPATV
Kind of assay: Inhibition of [3H]E2 binding to human Estrogen receptor-alpha ligand binding domain (LBD) expressed in Escherichia coli lysates. In a few lines:
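Human ERα LBD (M250-V595) expressed in E. coli lysates, competed against [3H]E2 overnight at room temperature. Bound separated by dextran-coated charcoal. RBA = EC50 of E2 / EC50 of analogue × 100, from at least three experiments in duplicate.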

Assay [3] has as its system Ishikawa. Kind of assay: Inhibitory constant against stimulation of alkaline phosphatase activity in Ishikawa cells; ag./ant. is mixed agonist/antagonist. The format is functional, cell-based, Homo sapiens.
Assay [4] has as its target Estrogen receptor (Rattus norvegicus) (UniProt P06211+Q62986). Kind of assay: Relative binding affinity for estrogen receptor of rat uterine cytosol. The format is protein assay. In a few lines: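 Cytosol from uteri of Sprague-Dawley rats taken 24 h after castration, homogenized in TEGDMo buffer (pH 7.4), spun at 105 000g. Incubated on ice overnight with 1 nM [3H]E2 and competitor at 10^-12 to 10^-6 M. Dextran-coated charcoal separation, counting. RBA = EC50 E2 / EC50 analogue × 100, at least three duplicate experiments.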

Assay [5] has as its system Ishikawa. Put plainly: Inhibitory constant against stimulation of alkaline phosphatase activity in Ishikawa cells; (agonist). The format is functional, cell-based, Homo sapiens.
Assay [6] relates to Ishikawa. Put plainly: Estrogenic potency measured as stimulation of alkaline phosphatase activity relative to E2 in human endometrialadenocarcinoma cells (Ishikawa). The format is functional. In short, it runs like this: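 Ishikawa human endometrial adenocarcinoma cells grown in phenol red-free medium with charcoal-stripped bovine serum and steroid over at least 6 orders of magnitude for 3 days. Cells washed, freeze-thawed, then given 5 mM p-nitrophenyl phosphate at pH 9.8, with kinetic reading of p-nitrophenol at 405 nm. At least three experiments in duplicate; EC50 by curve fitting.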

The subject of assay [7] is Ishikawa. Kind of assay: Inhibitory constant against stimulation of alkaline phosphatase activity in Ishikawa cells; not active. It is filed as functional, cell-based, Homo sapiens.
In assay [8] the test system is Ishikawa. Put plainly: Inhibitory constant against stimulation of alkaline phosphatase activity in Ishikawa cells; na is not active. It is filed as functional, cell-based, Homo sapiens.
For assay [9], the system named is Ishikawa. Put plainly: Inhibitory constant against stimulation of alkaline phosphatase activity in Ishikawa cells. It is filed as functional, cell-based, Homo sapiens.
Assay [10] has as its system Ishikawa. Kind of assay: Inhibitory constant against stimulation of alkaline phosphatase activity in Ishikawa cells; weak mixed agonist/antagonist. The format is functional, cell-based, Homo sapiens.
Assay [11] concerns Ishikawa. Kind of assay: Inhibitory constant against stimulation of alkaline phosphatase activity in Ishikawa cells; mixed agonist/antagonist moderate activity. The format is functional, cell-based, Homo sapiens.
Assay [12] has as its system Ishikawa. Kind of assay: Relative stimulatory activity in Ishikawa cells with respect to E2. The format is functional, Homo sapiens. In short, it runs like this:
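Ishikawa alkaline phosphatase induction: phenol red-free medium, charcoal-stripped bovine serum, 3-day exposure to steroid across at least 6 log units. Read kinetically at 405 nm with 5 mM p-nitrophenyl phosphate, pH 9.8. RSA = (1/EC50 analogue) / (1/EC50 E2) × 100, fitted in at least three duplicate experiments.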

The subject of assay [13] is Ishikawa. Kind of assay: Inhibitory constant of the compound against stimulationofalkaline phosphatase activity inIshikawa cells; weak mixed agonist/antagonist. The format is functional, cell-based, Homo sapiens.

Sequence of Estrogen receptor beta (Homo sapiens) (Q92731 whole entry, the tested form may be a part): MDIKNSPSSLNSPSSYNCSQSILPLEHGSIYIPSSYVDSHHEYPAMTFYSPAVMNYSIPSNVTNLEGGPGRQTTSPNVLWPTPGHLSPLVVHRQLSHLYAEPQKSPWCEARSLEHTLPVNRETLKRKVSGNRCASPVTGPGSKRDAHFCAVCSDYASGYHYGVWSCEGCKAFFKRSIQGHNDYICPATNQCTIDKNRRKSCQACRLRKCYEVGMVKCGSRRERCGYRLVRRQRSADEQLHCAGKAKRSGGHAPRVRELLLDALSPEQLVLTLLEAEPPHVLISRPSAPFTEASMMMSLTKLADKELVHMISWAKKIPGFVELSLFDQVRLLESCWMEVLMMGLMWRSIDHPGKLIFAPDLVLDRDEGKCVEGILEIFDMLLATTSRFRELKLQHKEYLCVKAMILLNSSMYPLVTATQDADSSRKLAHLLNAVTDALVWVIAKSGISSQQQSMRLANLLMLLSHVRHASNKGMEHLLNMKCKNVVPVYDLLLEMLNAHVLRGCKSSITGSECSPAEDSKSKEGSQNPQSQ

With `CCOC[C@H]1C[C@]2(C)[C@@H](O)CC[C@H]2[C@@H]2CCc3cc(O)ccc3[C@@H]12`, the RBA in [1] came out at 73%; in [2], 70%; in [4], 28%. Also, the inhibitory constant (Ki) (usually the equilibrium dissociation constant of an inhibitor or competing ligand from its target) in the assay on Ishikawa [3] is on record as “Partial agonist”.

On to `COC[C@H]1C[C@]2(C)C(O)CC[C@H]2[C@@H]2CCc3cc(O)ccc3[C@@H]12` (some centres undefined), for which, in the assay on Ishikawa [5], the Ki entry is “Agonist”. Also, the figures for the RBA in assay [1], in [2] and in assay [4] were 240%, 114% and 20%, respectively. Also, the Relative stimulatory activity in the assay with Ishikawa [6] is recorded as 125%.

As to `CC(=O)CC[C@H]1C[C@]2(C)[C@@H](O)CC[C@H]2[C@@H]2CCc3cc(O)ccc3[C@@H]12`, in the assay on Ishikawa [7], the inhibition constant Ki result is “Not Active”. Besides, the RBA in assay [4] amounted to 1%.

As for `CCCCO[C@H]1C[C@]2(C)[C@@H](O)CC[C@H]2[C@@H]2CCc3cc(O)ccc3[C@H]21`, the RBA in assay [1] worked out at 21%; in [2] it was 7.5%; in assay [4], 2.1%. In the assay on Ishikawa [8], the inhibitory constant (Ki) entry is listed as “Not Active”.

`CCOC(=S)C[C@H]1C[C@]2(C)[C@@H](O)CC[C@H]2C2CCc3cc(O)ccc3[C@H]21` (single isomer, unassigned) showed a Ki in the assay with Ishikawa [9] of 2.7 nM. In addition, the RBA in assay [4] was found to be 10%.

In the case of `CCCOCC[C@H]1C[C@]2(C)[C@@H](O)CC[C@H]2C2CCc3cc(O)ccc3[C@H]21` (single isomer, unassigned), the Ki in the assay with Ishikawa [9] turned out to be 0.3 nM. The results for the RBA in assay [1], in assay [2] and in assay [4] were 88%, 54% and 65%, respectively.

As for `CNC(=O)CC[C@H]1C[C@]2(C)[C@@H](O)CC[C@H]2[C@@H]2CCc3cc(O)ccc3[C@@H]12`, the Ki result in the assay on Ishikawa [10] is listed as “Partial agonist”. The same compound came in with an RBA in assay [4] of 0.6%.

In the assay with Ishikawa [9], `CCCOC[C@H]1C[C@]2(C)[C@@H](O)CC[C@H]2[C@@H]2CCc3cc(O)ccc3[C@@H]12` came in with a Ki of 0.3 nM. The RBA in assay [1] was 125%; in assay [2] it was 146%; in assay [4] it was 43%.

For the compound `C[C@]12C[C@H](CCOCCF)[C@@H]3c4ccc(O)cc4CCC3[C@@H]1CC[C@@H]2O` (single isomer, unassigned), in the assay with Ishikawa [9], the affinity, expressed as Ki, was 55 nM. In addition, the results for the RBA in assay [1], in [2] and in [4] were 34%, 112% and 16%, respectively.

On to `CCC(=O)CC[C@H]1C[C@]2(C)[C@@H](O)CC[C@H]2[C@@H]2CCc3cc(O)ccc3[C@@H]12`, for which the inhibition constant (Ki) in the assay with Ishikawa [9] was found to be 16 nM. In [4], this compound had an RBA of 3.7%.

Consider `CC(C)OC(=O)C[C@H]1C[C@]2(C)[C@@H](O)CC[C@H]2C2CCc3cc(O)ccc3[C@H]21` (single isomer, unassigned), for which, in the assay on Ishikawa [9], the inhibition constant (Ki) came out at 2.1 nM. The same compound returned an RBA in assay [4] of 17%.

`CC(C)OCC[C@H]1C[C@]2(C)[C@@H](O)CC[C@H]2C2CCc3cc(O)ccc3[C@H]21` (single isomer, unassigned) gave an inhibition constant (Ki) in the assay with Ishikawa [9] of 0.4 nM. Further, the RBA in assay [1] worked out at 32%; in assay [2], 45%; in assay [4], 15%.

As for `CC(C)(C)OCC[C@H]1C[C@]2(C)[C@@H](O)CC[C@H]2C2CCc3cc(O)ccc3[C@H]21` (single isomer, unassigned), the Ki with Ishikawa [9] worked out at 20 nM. In addition, the RBA in assay [1] came out at 2%; in assay [2] it was 5%; in assay [4], 2.3%.

The compound `COCCC[C@H]1C[C@]2(C)[C@@H](O)CC[C@H]2[C@@H]2CCc3cc(O)ccc3[C@@H]12` showed a Ki with Ishikawa [9] of 0.3 nM. Moreover, the RBA in assay [1] worked out at 111%; in [2], 159%; in [4], 34%.

For the compound `COCC[C@H]1C[C@]2(C)[C@@H](O)CC[C@H]2C2CCc3cc(O)ccc3[C@H]21` (single isomer, unassigned), the Ki result in the assay on Ishikawa [11] was “Partial agonist”. Besides, the RBA in assay [1] was determined as 90%; in [2], 67%; in [4], 25%.

On to `CCCOC(=O)C[C@H]1C[C@]2(C)[C@@H](O)CC[C@H]2C2CCc3cc(O)ccc3[C@H]21` (single isomer, unassigned), for which the Ki with Ishikawa [9] came out at 1 nM. In addition, the RBA in [4] was determined as 38%.

Regarding `CCC(=O)C[C@H]1C[C@]2(C)[C@@H](O)CC[C@H]2C2CCc3cc(O)ccc3[C@H]21` (single isomer, unassigned), the Ki entry in the assay on Ishikawa [10] is given as “Partial agonist”. The Stimulatory activity in the assay on Ishikawa [12] turned out to be 1.9%. In assay [4], this compound registered an RBA of 18%.

Regarding `CC(C)(C)OCCC[C@H]1C[C@]2(C)[C@@H](O)CC[C@H]2[C@@H]2CCc3cc(O)ccc3[C@@H]12`, the affinity in the assay with Ishikawa [9], expressed as Ki, was 0.09 nM. The RBA was found to be 82% in assay [1], 128% in assay [2] and 81% in assay [4].

Compound `CCCCOC[C@H]1C[C@]2(C)[C@@H](O)CC[C@H]2[C@@H]2CCc3cc(O)ccc3[C@@H]12` returned an inhibition constant (Ki) in the assay with Ishikawa [9] of 0.1 nM. The values for the RBA in assay [1], in assay [2] and in [4] were 268%, 102% and 44%, respectively.

Take `C[C@]12C[C@H](COCCF)[C@@H]3c4ccc(O)cc4CC[C@H]3[C@@H]1CC[C@@H]2O`: the Ki result in the assay with Ishikawa [10] is on record as “Partial agonist”. Moreover, the RBA in assay [1] was determined as 35%; in assay [2], 27%; in assay [4], 10%.

For `CCNC(=O)C[C@H]1C[C@]2(C)[C@@H](O)CC[C@H]2C2CCc3cc(O)ccc3[C@H]21` (single isomer, unassigned), the Ki entry in the assay with Ishikawa [13] was “Partial agonist”. The same compound registered an RBA in assay [4] of 0.1%.

`CCOCCC[C@H]1C[C@]2(C)[C@@H](O)CC[C@H]2[C@@H]2CCc3cc(O)ccc3[C@@H]12` yielded an inhibitory constant (Ki) in the assay on Ishikawa [9] of 0.3 nM. In addition, the RBA in assay [1] was found to be 75%; in assay [2], 87%; in [4], 48%.

In the assay on Ishikawa [9], `CCOCC[C@H]1C[C@]2(C)[C@@H](O)CC[C@H]2C2CCc3cc(O)ccc3[C@H]21` (single isomer, unassigned) came in with an inhibition constant Ki of 0.3 nM. Further, the RBA in assay [1] stood at 40%; in [2], 49%; in assay [4] it was 31%.

`C[C@]12C[C@H](CCCOCCF)[C@@H]3c4ccc(O)cc4CC[C@H]3[C@@H]1CC[C@@H]2O` registered a Ki in the assay with Ishikawa [9] of 1.1 nM. For the same compound, the figures for the RBA in assay [1], in assay [2] and in assay [4] were 140%, 96% and 47%, respectively.

The compound `CC(C)(C)COC(=O)C[C@H]1C[C@]2(C)[C@@H](O)CC[C@H]2C2CCc3cc(O)ccc3[C@H]21` (single isomer, unassigned) displayed a Ki in the assay on Ishikawa [9] of 5.2 nM. Moreover, the RBA in [4] was 10%.

Take `CCCC(=O)CC[C@H]1C[C@]2(C)[C@@H](O)CC[C@H]2[C@@H]2CCc3cc(O)ccc3[C@@H]12`: in the assay on Ishikawa [9], the affinity, expressed as Ki, was 13 nM. This compound also displayed an RBA in assay [4] of 7.7%.

Take `CCNC(=O)CC[C@H]1C[C@]2(C)[C@@H](O)CC[C@H]2[C@@H]2CCc3cc(O)ccc3[C@@H]12`: the Ki entry in the assay on Ishikawa [10] is on record as “Partial agonist”. In [4], this compound returned an RBA of 3.7%.

For `CCCC(=O)C[C@H]1C[C@]2(C)[C@@H](O)CC[C@H]2C2CCc3cc(O)ccc3[C@H]21` (single isomer, unassigned), the Ki in the assay with Ishikawa [9] is 3.1 nM. The RBA in [4] was 13%.

`CC(C)OCCC[C@H]1C[C@]2(C)[C@@H](O)CC[C@H]2[C@@H]2CCc3cc(O)ccc3[C@@H]12` showed an inhibition constant (Ki) in the assay with Ishikawa [9] of 0.2 nM. For the same compound, the RBA in assay [1] came to 93%; in [2] it was 220%; in assay [4], 114%.
